Drawing on ChEMBL document CHEMBL3856274, “Sydnone Cycloaddition Route to Pyrazole-Based Analogs of Combretastatin A4” (J Med Chem, 2016), this text covers GI50, Activity and MTD for 14 molecules.

Each structure is given as a SMILES string. Active and inactive are the calls of the source. The calls are words filed in the database; no cut-off is given here.

The test system of data set [1] is HUVEC. Kind of data set: Growth inhibition of HUVEC after 72 hrs by crystal violet staining-based assay. It is filed as functional. Conditions: Homo sapiens. Put shortly: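 HUVECs at 5 × 10^3/well on gelatin-coated plates were allowed to adhere for 24 h, then given a drug concentration series in EBM (≥8 wells per concentration) for 72 h at 37 °C. Cells were fixed in 3.7% formalin and stained with 1% crystal violet, which was solubilized in 10% acetic acid and read at A590 with background correction. % growth inhibition from ≥3 independent experiments was plotted against log concentration to give GI50.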

Data set [2] deals with HUVEC. Nature of the data set: Disruption of interphase microtubule in HUVEC assessed as change in cell morphology at 250 nM after 30 mins by DAPI staining-based immunofluorescence assay. The settings on record: Homo sapiens. The method, boiled down: (§1)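 HUVECs (supplemented medium, 10% FCS final, used up to 5 passages) plated on fibronectin-coated chamber slides at 2.5 × 10^4 or 5 × 10^4 cells/well. Treated with drug (dilutions in EBM from 20 mM DMSO stock) or vehicle for 30 min. Then fixed in 3.7% formalin, permeabilized in 0.1% Triton X-100, and stained for β-tubulin (antibody), F-actin (phalloidin) and nuclei (DAPI).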

For data set [3], the system named is HUVEC. Nature of the data set: Disruption of interphase microtubule in HUVEC assessed as formation of actin stress fiber at 250 nM preincubated for 30 mins followed by compound washout measured after 60 mins by DAPI staining-based immunofluorescence assay. The settings on record: Homo sapiens. Format: cell-based. Put shortly: (§2)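 HUVECs on fibronectin-coated chamber slides were exposed to 250 nM drug or vehicle for 30 min at 37 °C. Cells were washed four times with serum-containing medium, incubated 30 min, washed again and incubated a further 30 min (60 min recovery). They were then fixed in 3.7% formalin, permeabilized with 0.1% Triton X-100, and stained for β-tubulin, F-actin (phalloidin) and DAPI.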

Data set [4] deals with HUVEC. Kind of data set: Induction of HUVEC monolayer permeability assessed as increase in passage of FITC-dextran through cell monolayer at 50 nM preincubated for 30 mins followed by compound washout and addition of FITC-dextran for 30 mins by fluorescence assay. The settings on record: Homo sapiens. It is filed as functional, cell-based. Put shortly:
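HUVECs seeded at 5 × 10^4 per fibronectin-coated 3 µm-pore insert and cultured 5 days to a confluent monolayer. Drug 50 nM for 30 min at 37 °C, then replaced with FITC-dextran (0.8 mg/mL) for 30 min. Lower-well fluorescence read at ex 488/em 525 and expressed as % of a cell-free insert. Mean of 3 independent experiments ± SEM.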

The subject of data set [5] is HUVEC. Nature of the data set: Disruption of interphase microtubule in HUVEC assessed as change in cell shape at 250 nM after 30 mins by DAPI staining-based immunofluorescence assay. Conditions: Homo sapiens. Put shortly:
as §1

The subject of a further data set is SW1222. Kind of data set: Induction of necrosis in human SW1222 cells xenografted in SCID mouse at 0.227 mmol/kg administered as single dose measured after 24 hrs by hematoxylin/eosin staining-based microscopic method. It is filed as functional, cell-based. The method, boiled down: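 SW1222 cells (5 × 10^6) injected s.c. into the rear dorsum of female SCID mice (8–12 weeks). Tumours treated at about 8 mm mean diameter with a single dose of 0.227 mmol/kg in […]/NaCl, 10 mL/kg. Tumours excised at 24 h. Necrosis scored on 5 µm H&E sections by Chalkley point counting.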

Data set [6] in a line: Toxicity in SCID mouse. It is filed as organism-based. The settings on record: in vivo.
For data set [7], the system named is HUVEC. Nature of the data set: Disruption of interphase microtubule in HUVEC assessed as change in cell shape and morphology at 250 nM preincubated for 30 mins followed by compound washout measured after 60 mins by DAPI staining-based immunofluorescence assay. Conditions: Homo sapiens. Put shortly:
as §2

Data set [8] relates to HUVEC. Nature of the data set: Activation of ROCK in HUVEC assessed as phosphorylation of myosin light chain at 50 to 500 nM after 15 mins by Western blot method. The settings on record: Homo sapiens. Format: cell-based. Put shortly:
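HUVECs seeded on gelatin at 5 × 10^4 cells/well and grown 7 days without medium change. Drugs diluted in EBM from 20 mM DMSO stock and applied 15 min. Proteins extracted in LDS buffer. Western blot for dually phosphorylated MLC, with actin reprobe for loading. Band intensity given as fold-change over vehicle. Mean of 3-4 independent experiments ± SEM.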
(In general: Immunoblotting shows a protein as a band on a membrane.)

The subject of data set [9] is HUVEC. Nature of the data set: Disruption of interphase microtubule in HUVEC assessed as change in cell morphology at 1 uM after 90 mins by DAPI staining-based immunofluorescence assay. Conditions: Homo sapiens. Put shortly: (§3)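 HUVECs seeded on fibronectin-coated chamber slides. Drug diluted in EBM from 20 mM DMSO stock. Exposure 250 nM for 30 min or 1 µM for 90 min. Fixed in 3.7% formalin and permeabilised in 0.1% Triton X-100. Stained for β-tubulin by antibody, F-actin by phalloidin and nuclei by DAPI, then imaged by immunofluorescence.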

For data set [10], the system named is HUVEC. Kind of data set: Disruption of interphase microtubule in HUVEC assessed as formation of actin stress fiber at 1 uM after 90 mins by phalloidin/DAPI staining-based immunofluorescence assay. It is filed as cell-based. The settings on record: Homo sapiens. The method, boiled down: as §3
For data set [11], the system named is HUVEC. Kind of data set: Disruption of interphase microtubule in HUVEC assessed as formation of actin stress fiber at 250 nM after 30 mins by phalloidin/DAPI staining-based immunofluorescence assay. Format: cell-based. The settings on record: Homo sapiens. Put shortly: as §3

As to `COc1ccc(-c2cn(C)nc2-c2cc(OC)c(OC)c(OC)c2)cc1O`, the GI50 in the data set on HUVEC [1] is greater than 5000 nM.
In the case of `COc1ccc(-c2c(-c3cc(OC)c(OC)c(OC)c3)cnn2C)cc1O`, the concentration for 50% growth inhibition (GI50) in the data set with HUVEC [1] is 118 nM.
On to `COc1ccc(-c2[nH]ncc2-c2cc(OC)c(OC)c(OC)c2)cc1O`, for which the result in the data set with HUVEC [2], in the data set on HUVEC [3], in the data set with HUVEC [4], in the data set with HUVEC [5], in the data set on SW1222 and in the data set with HUVEC [7] was Active. For the same molecule, in the data set on HUVEC [8], the outcome was Active. The molecule also gave a GI50 in the data set with HUVEC [1] of 7 nM. Besides, the MTD in data set [6] is greater than 162 mg/kg.
The molecule `COc1ccc(-n2nccc2-c2cc(OC)c(OC)c(OC)c2)cc1O` came in with a GI50 in the data set with HUVEC [1] greater than 750 nM.
The same measure, in the same setting: next, `COc1ccc(-c2cn(Cc3ccccc3)nc2-c2cc(OC)c(OC)c(OC)c2)cc1O`: greater than 5000 nM; `COc1ccc(-c2cnn(Cc3ccccc3)c2-c2cc(OC)c(OC)c(OC)c2)cc1O`: greater than 2500 nM.
On to `COc1ccc(-c2ccnn2-c2cc(OC)c(OC)c(OC)c2)cc1O`, for which the outcome in the data set on HUVEC [2] and with HUVEC [5] was Active. This molecule showed a GI50 in the data set with HUVEC [1] of 28 nM.
In the data set with HUVEC [1], `COc1ccc(-c2nn(C)cc2-c2cc(OC)c(OC)c(OC)c2)cc1O` showed a concentration for 50% growth inhibition (GI50) of 256 nM.
On the same count and under the same terms, with `COc1ccc(-c2cn[nH]c2-c2cc(OC)c(OC)c(OC)c2)cc1O` the figure was greater than 5000 nM.
As to `COc1cc2c(c(OC)c1OC)-c1ccc(OC)c(=O)cc1[C@@H](NC(C)=O)CC2` [COLCHICINE], the outcome in the data set on HUVEC [9] and with HUVEC [10] was Active. Also, the GI50 with HUVEC [1] is 25 nM.
Molecule `COc1ccc(-c2nn(Cc3ccccc3)cc2-c2cc(OC)c(OC)c(OC)c2)cc1O` gave a concentration for 50% growth inhibition (GI50) in the data set on HUVEC [1] greater than 2000 nM.
The same measure, in the same setting: with `COc1ccc(-c2c(-c3cc(OC)c(OC)c(OC)c3)cnn2Cc2ccccc2)cc1O` the figure was greater than 750 nM.
The same measure, in the same setting: with `COc1ccc(-c2cnn(C)c2-c2cc(OC)c(OC)c(OC)c2)cc1O` the figure was 68 nM.
On to `COc1ccc(/C=C\c2cc(OC)c(OC)c(OC)c2)cc1OP(=O)(O)O` [FOSBRETABULIN DISODIUM], for which the outcome with HUVEC [11], in the data set with HUVEC [2], in the data set on HUVEC [4], with SW1222 and in the data set on HUVEC [8] was Active. Besides, in the data set with HUVEC [1], the 50% growth inhibitory concentration (GI50) stood at 8 nM.

By GI50 is commonly meant the concentration giving 50% growth inhibition. Lower therefore signals more potent growth inhibition.
